Screens: PubChem BioAssay, The Scripps Research Institute Molecular Screening Center
This is a sample that favours compounds with a hit; in the whole collection about 3% have one here.
S1P3 agonist – human S1P3 receptor agonists, primary screen, cell-based, primary and confirmation, NFAT-BLA reporter | Sphingosine 1-phosphate receptor 3 (Homo sapiens), Q99500 | S1P3 NFAT-BLA reporter cells, agonism, FRET ratio; relative to 1 µM S1P, basal subtracted | activation, % at 4.5 µM | 60,000 tested, 0.1% active | AID 373, 2006;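 active = activation above the screen-wide mean plus 3 SD, cut at about 4.5% in these data, passing the limit was not always enough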
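Assay system: stable CHO line with human S1P3, Gα16, NFAT-BLA reporter; Detection: FRET β-lactamase substrate fluorescence, excitation 405 nm, 460/535 nm emission ratio, background-subtracted; Read-out: percent activation versus median 1 µM S1P response, basal-subtracted, per plate; Incubation: cells plated overnight, compound 4 h 37 °C, substrate 2 h RT.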
HTR1A agonist – human 5-HT1a receptor agonists, primary screen, cell-based, CHO, Ga15 NFAT-bla reporter. CHO 5-HT1a Ga15 NFAT-bla reporter, FRET ratio; 0% basal, 100% maximal reference agonist. activation, % at 10 µM. 65,000 tested, 0.56% active. 5-hydroxytryptamine receptor 1A (Homo sapiens), P08908. AID 567, 2006;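 active = activation above the screen-wide mean activation plus 3 SD, cut at about 19% in these data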;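 note: 0% = DMSO wells and 100% = 5-CT at EC100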
S1P1 ag-PAM – S1P1 agonists and agonism potentiators, primary screen, cell-based, primary and confirmation screens, CRE-bla reporter; activation, % at 9.5 µM; AID 449, 2006; 56,000 tested, 0.57% active; S1P1 CRE-bla cells, forskolin, beta-lactamase FRET, potentiator mode; S1P1 agonist co-added at EC20, 2 nM; 100% = saturating reference agonist, 0% = basal;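 active = activation above a cutoff set at the mean activation of all tested compounds plus 3 SD, cut at about 54% in these data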;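 note: forskolin at 4 µM as EC80 and the EC20 agonist is SEW2871; 100% = SEW2871 at its EC100 plus forskolin at EC80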
Target sequence (P21453 whole entry, looked up): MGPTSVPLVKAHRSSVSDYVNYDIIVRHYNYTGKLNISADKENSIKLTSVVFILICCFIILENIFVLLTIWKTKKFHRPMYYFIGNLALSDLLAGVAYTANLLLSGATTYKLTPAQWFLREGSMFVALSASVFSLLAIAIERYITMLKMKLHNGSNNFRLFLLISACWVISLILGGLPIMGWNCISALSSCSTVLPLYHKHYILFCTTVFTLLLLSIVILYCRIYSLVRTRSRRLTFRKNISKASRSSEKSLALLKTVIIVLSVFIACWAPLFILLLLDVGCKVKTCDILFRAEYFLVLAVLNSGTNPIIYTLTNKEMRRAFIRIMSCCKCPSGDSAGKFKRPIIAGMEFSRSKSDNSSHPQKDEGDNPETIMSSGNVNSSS
5HT1E ag – 5-HT1E receptor agonists, primary screen, cell-based, HTS; CHO 5-HT1E Ga15 NFAT-bla reporter, FRET; 0% DMSO wells, 100% control agonist wells; activation, % at 6 µM; 65,000 tested, 0.69% active; AID 574, 2007;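 active = activation above a set limit, the screen-wide mean activation plus 3 SD, cut at about 8.5% in these data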;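 note: 100% = positive control agonist at 1 µM giving full maximal response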
5HT1a antag – human 5-HT1a receptor antagonists, primary screen, cell-based, CHO, Ga15 NFAT-bla reporter; 5-hydroxytryptamine receptor 1A (Homo sapiens), P08908; CHO 5-HT1a Ga15 NFAT-bla reporter, antagonist mode; inhibition, % at 10 µM; 62,000 tested, 0.68% active; AID 612, 2007;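 active = inhibition above the mean of all tested compounds plus 3 SD, cut at about 43% in these data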;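 note: receptor stimulated by 5-CT agonist at 100 nM near EC80; beta-lactamase reporter measured by ratiometric fluorescence of a cleavable substrate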
HTR1E antagonist – 5-HT1E receptor antagonists, primary screen, cell-based, HTS. CHO 5-HT1E Ga15 NFAT-bla reporter, FRET, antagonist. inhibition, % at 6 µM. 65,000 tested, 0.99% active. 5-hydroxytryptamine receptor 1E (Homo sapiens), P28566;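 active = inhibition above a set limit, the mean inhibition across every tested compound plus 3 SD, cut at about 29% in these data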;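 note: signal is the 460 over 535 nm emission ratio of beta-lactamase substrate; 0% = agonist plus DMSO wells and 100% = wells without agonist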
* marks the source's active call; other numbers are inactive results.

What do the screens show for `Nc1nonc1C(=O)NCCNCc1cc(Br)ccc1OCc1ccccc1F`?
S1P3 agonist: -2; HTR1A agonist: -1; S1P1 ag-PAM: 78*; 5HT1E ag: 0; 5HT1a antag: 52*; HTR1E antagonist: 12

What do the screens show for `COc1ccccc1NC(=O)Nc1nnc(C(C)C)s1`?
S1P3 agonist: -3; HTR1A agonist: 0; S1P1 ag-PAM: 21; 5HT1E ag: 0; HTR1E antagonist: 29*

Results for O=C(Nc1ccc(C(F)(F)F)cc1)C1CCCN1S(=O)(=O)c1cccc2cccnc12 (stereo unspecified) ?
S1P3 agonist: 0; HTR1A agonist: -2; S1P1 ag-PAM: 66*; 5HT1E ag: -1; 5HT1a antag: -2; HTR1E antagonist: 10

Results for CSc1nc2ccccc2n1CC(=O)Nc1ccc(C)c(C)c1 ?
HTR1A agonist: -1; 5HT1E ag: 15*; 5HT1a antag: 11; HTR1E antagonist: 1

How did CS(=O)(=O)c1ncc(Cl)c(C(=O)Nc2ccc(N3CCOCC3)cc2)n1 do in these assays?
S1P3 agonist: 1; HTR1A agonist: -2; S1P1 ag-PAM: -10; 5HT1E ag: 1; 5HT1a antag: 81*; HTR1E antagonist: 82*

What do the screens show for `CC(=O)N1CCCc2cc(S(=O)(=O)NC(C(=O)NC(C)c3ccccc3)C(C)C)ccc21` (stereo unspecified)?
S1P3 agonist: -2; HTR1A agonist: -3; S1P1 ag-PAM: 4; 5HT1E ag: 1; 5HT1a antag: -13; HTR1E antagonist: 1

Results for O=C1CCCN1CCCNc1ncnc2c1[nH]c1ccc(Cl)cc12 ?
S1P3 agonist: 0; HTR1A agonist: 0; S1P1 ag-PAM: -31; 5HT1E ag: 0; 5HT1a antag: -4; HTR1E antagonist: 35*

How did COC(=O)c1ccc(NC(=O)CCN2CCN(c3ccccc3)CC2)cc1 do in these assays?
S1P3 agonist: -2; HTR1A agonist: 2; S1P1 ag-PAM: 16; 5HT1E ag: 0; 5HT1a antag: 44*; HTR1E antagonist: 4

How did O=C(c1cccc(S(=O)(=O)N2CCCC2)c1)c1nnc(-c2ccncc2)o1 do in these assays?
S1P3 agonist: 0; HTR1A agonist: -2; S1P1 ag-PAM: -8; 5HT1E ag: 0; 5HT1a antag: -19; HTR1E antagonist: -9

What do the screens show for `COCCNC(=O)c1cn(C)c(=O)c2cc(OC)c(OC)cc12`?
HTR1A agonist: 0; 5HT1E ag: -1; 5HT1a antag: 11; HTR1E antagonist: 5

Results for Cc1nn(C)c(C)c1Sc1ccc(Br)cc1 ?
S1P3 agonist: -2; HTR1A agonist: -3; S1P1 ag-PAM: 19; 5HT1E ag: -1; 5HT1a antag: 20; HTR1E antagonist: 4

What do the screens show for `CC(C)(C)n1nnnc1C(c1cccc(C#N)c1)N1CCN2CCCC2C1` (stereo unspecified)?
S1P3 agonist: 1; HTR1A agonist: 1; S1P1 ag-PAM: 10; 5HT1E ag: 1; 5HT1a antag: -7; HTR1E antagonist: -6

Results for Cc1ccc2nc3c(cc(C#N)c(=O)n3-c3nccs3)c(=O)n2c1 ?
S1P3 agonist: 12*; HTR1A agonist: 59*; S1P1 ag-PAM: -110; 5HT1E ag: 13*; 5HT1a antag: -88; HTR1E antagonist: -31

How did COc1ccc(C2C3=C(CCCC3=O)Nc3nc4ccccc4n32)c(OC)c1OC (stereo unspecified) do in these assays?
S1P3 agonist: 0; HTR1A agonist: -3; S1P1 ag-PAM: -39; 5HT1E ag: 2; 5HT1a antag: -15; HTR1E antagonist: -8

What do the screens show for `Cc1ccc(OCCOCCn2ccnc2)c(Br)c1`?
S1P3 agonist: -1; HTR1A agonist: 0; S1P1 ag-PAM: -5; 5HT1E ag: -1; 5HT1a antag: -8; HTR1E antagonist: 7

Results for Clc1cccc(N2CCN(CCNc3nc4ccccc4n4cnnc34)CC2)c1 ?
S1P3 agonist: -1; HTR1A agonist: 6; S1P1 ag-PAM: -13; 5HT1E ag: 8.9*; 5HT1a antag: 17; HTR1E antagonist: 6

How did Cc1nn(C)c(C)c1NS(=O)(=O)c1ccccc1 do in these assays?
S1P3 agonist: 0; HTR1A agonist: -1; S1P1 ag-PAM: -24; 5HT1E ag: 0; 5HT1a antag: -10; HTR1E antagonist: 6

Results for O=C(NC1CCCC1)c1ccc(CS(=O)(=O)c2ccc(Br)cc2)o1 ?
S1P3 agonist: -2; HTR1A agonist: 0; S1P1 ag-PAM: 12; 5HT1E ag: 0; 5HT1a antag: 10; HTR1E antagonist: 1

What do the screens show for `Cc1cc(C)n(-c2nncn2/N=C/c2ccccc2F)n1`?
S1P3 agonist: -1; HTR1A agonist: -2; S1P1 ag-PAM: 7; 5HT1E ag: -2; 5HT1a antag: 55*; HTR1E antagonist: 12

What do the screens show for `Cc1cc(C)nc(-n2nc(C)c(Sc3ccc(F)cc3)c2N)n1`?
S1P3 agonist: 60*; HTR1A agonist: 11; S1P1 ag-PAM: -74; 5HT1E ag: 0; 5HT1a antag: -12; HTR1E antagonist: -1

How did O=S(=O)(Nc1cccc2cccnc12)c1ccc(S(=O)(=O)N2CCCC2)cc1 do in these assays?
S1P3 agonist: 0; HTR1A agonist: -1; S1P1 ag-PAM: 23; 5HT1E ag: -1; 5HT1a antag: 30; HTR1E antagonist: 32*

How did O=S(=O)(c1ccccc1)N1CCN(Cc2cccc(Cl)c2)CC1 do in these assays?
S1P3 agonist: 0; HTR1A agonist: -2; S1P1 ag-PAM: -14; 5HT1E ag: 0; 5HT1a antag: -15; HTR1E antagonist: -4

Results for C=CCOc1nc(N(C)C)nc(N(C)C)n1 ?
S1P3 agonist: 0; HTR1A agonist: -3; S1P1 ag-PAM: -22; 5HT1E ag: 0; 5HT1a antag: -6; HTR1E antagonist: -8
